# Experimental data gathered from unrelated publications.
# Target: Mitogen-activated protein kinase kinase kinase kinase 2 (MAP4K2, Homo sapiens, UniProt Q12851)
# Residues used in one study (Q12851 1-820): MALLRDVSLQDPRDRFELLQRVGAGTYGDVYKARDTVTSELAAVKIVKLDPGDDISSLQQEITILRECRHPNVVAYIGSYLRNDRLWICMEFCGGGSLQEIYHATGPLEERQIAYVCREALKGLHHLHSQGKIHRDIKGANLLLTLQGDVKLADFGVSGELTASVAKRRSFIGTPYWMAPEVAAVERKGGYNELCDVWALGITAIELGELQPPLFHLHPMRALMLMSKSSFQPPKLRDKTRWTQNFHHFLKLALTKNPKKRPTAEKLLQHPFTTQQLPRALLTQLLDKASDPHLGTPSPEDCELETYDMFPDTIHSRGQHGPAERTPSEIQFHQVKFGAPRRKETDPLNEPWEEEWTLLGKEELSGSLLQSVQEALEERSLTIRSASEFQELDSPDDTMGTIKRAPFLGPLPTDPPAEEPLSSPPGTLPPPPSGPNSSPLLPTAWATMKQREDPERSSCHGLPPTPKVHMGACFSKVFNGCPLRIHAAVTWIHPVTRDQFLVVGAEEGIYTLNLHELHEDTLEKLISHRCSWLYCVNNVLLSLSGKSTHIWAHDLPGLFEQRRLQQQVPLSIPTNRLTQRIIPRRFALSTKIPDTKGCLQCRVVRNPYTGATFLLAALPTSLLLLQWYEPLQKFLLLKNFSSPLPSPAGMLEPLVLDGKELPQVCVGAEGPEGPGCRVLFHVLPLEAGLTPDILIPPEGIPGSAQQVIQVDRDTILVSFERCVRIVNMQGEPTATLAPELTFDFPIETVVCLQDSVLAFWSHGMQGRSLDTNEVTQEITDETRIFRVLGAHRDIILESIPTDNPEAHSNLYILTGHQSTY
Compound,test,conditions,remaining binding [%]
CN(C)c1nccc(-c2cnn3ncccc23)n1,binding,1 µM,100
CNC(=O)[C@@H]1CC[C@@H](n2c(-c3ccc4cnccc4c3)nc3ccc(C(=O)NCc4cccc(C(N)=O)c4)cc32)C1,"binding, competition with immobilised ligand",1 µM,100
O=C(N1CCS(=O)(=O)CC1)N1C[C@H](c2ccc(OC(F)(F)F)cc2)C[C@H](c2nc(C3CC3)no2)C1,"cell-free assay, competition with immobilised ligand",1 µM,94
F[C@@H]1CCN(c2nccc(-c3cnn4ncccc34)n2)C1,binding,1 µM,100
CN(C)c1ncnc(-c2ccc3nc(Nc4cc(CN5CCN(C(=O)CC(F)(F)F)CC5)ccn4)[nH]c3c2)c1Cl,"cell-free assay, competition with immobilised ligand",1 µM,69
O=C(NCCCN1CCOCC1)c1ccc(Nc2nccc(-c3cc4ccccc4s3)n2)cc1,"binding, competition with immobilised ligand",1 µM,73
COc1cnc(Nc2cccc(S(N)(=O)=O)c2)nc1N1CCN(c2ccccc2)CC1,"binding, competition with immobilised ligand",1 µM,78
CCN1CCN(Cc2ccc(C(=O)Nc3ccc(C)c(Oc4ccc5c(c4)CC(=O)N5)c3)cc2C(F)(F)F)CC1,"binding, competition with immobilised ligand",1 µM,100
O=C(c1ccc(Nc2nccc(-c3cc4ccccc4s3)n2)cc1)N1CCC(N2CCCC2)CC1,"binding, competition with immobilised ligand",1 µM,52
c1cncc(-c2cccc(Nc3nccc(NC4CCCCC4)n3)c2)c1,"binding, competition with immobilised ligand",10 µM,67
C[C@H]1CCN(c2nccc(-c3cnn4ncccc34)n2)C1,binding,1 µM,71
CNC(=O)Nc1ccc2c(c1)CC[C@@]21OC(=O)N(CC(=O)N(Cc2ccc(F)cc2)[C@@H](C)C(F)(F)F)C1=O,"cell-free assay, competition with immobilised ligand",1 µM,76
O=C(NCC1CCOCC1)c1n[nH]cc1NC(=O)c1c(F)cccc1F,"binding, competition with immobilised ligand",1 µM,100
O=C(NC[C@@H]1[C@H]2CN(C(=O)OCc3cc(C(F)(F)F)cc(C(F)(F)F)c3)C[C@@H]12)c1ccc2[nH]nnc2c1,"cell-free assay, competition with immobilised ligand",1 µM,92
CN(C)c1nccc(-c2cnc3ncccn23)n1,binding,1 µM,54
O=C(O)c1cc(-c2ccc(C3CCNCC3)cc2)c2ccc(-c3ccc(C(F)(F)F)cc3)cc2c1,"cell-free assay, competition with immobilised ligand",1 µM,100
c1cnn2ncc(-c3ccnc(N4CCC45COC5)n3)c2c1,binding,1 µM,70
CO[C@H]1CC[C@H](CNc2ccc(S(=O)(=O)NC(=O)c3ccc(N4CCN(CC5=C(c6ccc(Cl)cc6)CC(C)(C)CC5)CC4)cc3Oc3cnc4[nH]ccc4c3)cc2[N+](=O)[O-])CC1,"cell-free assay, competition with immobilised ligand",1 µM,83
FC(F)(F)Oc1cccc(-c2cnc3ccc(-c4ccncc4)nn23)c1,"cell-free assay, competition with immobilised ligand",5 µM,17
Cc1cnc(Nc2ccc(C(=O)N3CCC(N4CCCC4)CC3)cc2)nc1-c1cc2ccccc2s1,"binding, competition with immobilised ligand",1 µM,41
COc1ncc2cc3ccccc3nc2c1C#N,"cell-free assay, competition with immobilised ligand",5 µM,84
N[C@@H]1CCN(c2nccc(-c3cnn4ncccc34)n2)C1,binding,1 µM,100
